The series is described as follows: Toxicity liver stage against HepG2, at 10uM. In kind it is cell-based. Also on record: test concentration 10 uM, cell line HepG2-A16-CD81EGFP. To be noted: human, HepG2-A16-CD81EGFP cells; read-out: INHIBITION
The gist of the method:
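Uninfected HepG2-A16-CD81EGFP cells, 3 × 10^3 per well, 1536-well, plated on prespotted compound at 10 μM final, parasite-free screening media added to match infected plates; puromycin 10 μM positive, DMSO 0.5% negative; run in parallel with 48 h PbLuc assay at 37 °C, 5% CO2; viability by CellTiter-Glo luminescence, normalized to controls.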

Turning to `N#Cc1cccc(CN2CC[C@@H]3[C@@H]2CC(=O)N3Cc2cccnc2)c1`, the cytotoxicity at 10 µM is 5.2%.

`Cc1noc(CN(C)CC(c2cccs2)N2CCOCC2)n1` (centres undefined): the cytotoxicity at 10 µM is -0.524%.

With `Cc1c(F)cccc1NC(=O)N(C(C)CS(C)(=O)=O)C1CC1` (centres undefined), the cytotoxicity at 10 µM was found to be 8.29%.

For `Cc1ccc(CNc2ccn(CCC(N)=O)n2)c(Br)c1`, the cytotoxicity at 10 µM was -1.65%.

For the compound `O=C(CN1CCC(c2cc(=O)n3c(n2)CCCCC3)CC1)N1CCCC1`, the cytotoxicity at 10 µM was found to be 4.62%.

In the case of `Cc1ccc(C(=O)N2CCC(n3cc(CO)nn3)CC2)cn1`, the cytotoxicity at 10 µM is -1.72%.

With `Cc1cc(C)nc(N2CCC(CNC(=O)c3cnccn3)CC2)n1`, the cytotoxicity at 10 µM was -26.1%.

Turning to `CCn1c(C)nnc1SCCNc1cc(N2CCOCC2)ncn1`, the cytotoxicity at 10 µM was found to be 0.801%.

On to `N#Cc1ccc(OC2CCN(CC(=O)NCC3CCCO3)CC2)cc1` (centres undefined), for which the cytotoxicity at 10 µM worked out at 34.8%.

`O=C(NCCNc1cnccn1)N1CCCCCC1`: the cytotoxicity at 10 µM was -3.33%.

In the case of `CCC(O)CN1CCN(C(=O)Cc2ccccc2Cl)CC1` (centres undefined), the cytotoxicity at 10 µM was -7.98%.

For `FC(F)(F)c1ccc(CNC[C@H]2COCc3nc4cccnc4n32)cc1`, the cytotoxicity at 10 µM turned out to be 8.04%.

`CC(C)c1cc(C(=O)N2CCN(Cc3ccco3)CC2)n[nH]1`: the cytotoxicity at 10 µM was determined as 2.18%.

Take `Cc1ccc(-c2cc(CN3CCCC(Cn4cncn4)C3)on2)cc1` (centres undefined): the cytotoxicity at 10 µM is -11.8%.

As for `O=C(CC1=CCCCC1)Nc1ncn(CC(=O)N2CCCCCC2)n1`, the cytotoxicity at 10 µM was 1.72%.

On to `Cn1ccc(CNC(=O)Nc2ccc(S(=O)(=O)C(F)F)cc2)c1`, for which the cytotoxicity at 10 µM was found to be 5.93%.

With `CC(C)Oc1ccccc1OCCN1C(=O)CCNC1=O`, the cytotoxicity at 10 µM is -6.67%.

For `Cc1cc(C)c(CNC(=O)C(C)Oc2ccccc2F)c(=O)[nH]1` (centres undefined), the cytotoxicity at 10 µM worked out at 6.99%.

As to `NC(=O)c1cccc(CC2CCN(C(=O)CCc3cccc(F)c3)C2)c1` (centres undefined), the cytotoxicity at 10 µM is -3.75%.

`O=C(CN1CCCS1(=O)=O)NCCOc1ccc2c(c1)CCC2`: the cytotoxicity at 10 µM is -2.5%.

Regarding `Cc1nc(C)n(CC2CCCN(CCOc3ccccc3C#N)C2)n1` (centres undefined), the cytotoxicity at 10 µM amounted to 4.61%.

As to `O=C(c1cnoc1)N1CCC[C@]2(C[C@@H](OCc3ccccn3)CO2)C1`, the cytotoxicity at 10 µM was -9.47%.

With `COCCN1C[C@@H]2[C@@H](OC)CCN(S(=O)(=O)c3cccnc3)[C@@H]2C1`, the cytotoxicity at 10 µM was -71.7%.

As to `c1cncc(COCC2CC[C@H]3[C@H](CCN3CC3CCOCC3)O2)c1` (some centres undefined), the cytotoxicity at 10 µM is -71.4%.

As for `CNc1cncc(C2CCCN2S(=O)(=O)c2ccccc2F)n1` (centres undefined), the cytotoxicity at 10 µM was -15.1%.

`CNc1ccc(Cl)cc1C(=O)N1CCC(Cn2cc(CN)nn2)CC1`: the cytotoxicity at 10 µM was -2.37%.

Consider `Cc1nc(-c2ccc(S(=O)(=O)N3CCOCC3)cc2)co1`, for which the cytotoxicity at 10 µM was -9.52%.

For `Cc1noc([C@H]2COC[C@H]3CN(C(=O)Cc4cccc(F)c4)C[C@H]32)n1`, the cytotoxicity at 10 µM is 6.93%.

`CC(C)=CCCC1(C)CCC(=O)N(CCc2nc(N)cc(O)n2)C1` (centres undefined): the cytotoxicity at 10 µM stood at 0.361%.

With `Cc1ccc(CN2CCC(n3cc(C(O)c4ccccc4)nn3)CC2)o1` (centres undefined), the cytotoxicity at 10 µM was found to be 2.11%.

Regarding `COc1cc(C)ccc1OCc1nc(C(=O)N2CCCNC(=O)C2)co1`, the cytotoxicity at 10 µM is -44.5%.

With `CCCn1ncc(C(=O)N2CCC(N3CCCCC3)CC2)c1C`, the cytotoxicity at 10 µM was -143%.

For `Cc1cc(C(=O)N2CCCC(c3noc(C)n3)C2)[nH]n1` (centres undefined), the cytotoxicity at 10 µM is -6.67%.

Take `Cc1ccc(CNCCS(=O)(=O)N2CCOCC2)cc1C`: the cytotoxicity at 10 µM is 1.41%.

Regarding `NC(=O)C1CCN(C(=O)c2cc(-n3cnnn3)ccc2Cl)CC1`, the cytotoxicity at 10 µM worked out at 12.4%.

Consider `COc1c(C2CCCN2C(=O)c2ccnn2C)c(C)nn1C` (centres undefined), for which the cytotoxicity at 10 µM came out at 2.55%.

With `CSc1nc2cc(C)n(CC(N)=O)c2c(=O)n1CC(C)C`, the cytotoxicity at 10 µM was -11.3%.

For the compound `CC(C)CNC(=O)Cn1ccc2ccccc21`, the cytotoxicity at 10 µM is -43.4%.

With `CC(C)(CN1CCCC1)CN1CCC(Cn2cc(C3CC3)nn2)CC1`, the cytotoxicity at 10 µM was -12.2%.
